Measurements taken from article PMC6477682 (Journal of the American Chemical Society, 2018).

What was measured:
[1] = tested on: S. aureus; experiment: Photoinactivation; format: cell-based, Staphylococcus aureus; conditions: at 1 µM and 2 µM, with and without photoirradiation (Figure 4c)
[2] = tested on: LOS- A. baumannii cells; experiment: Photoinactivation of LOS- A. baumannii; format: cell-based, Acinetobacter baumannii; conditions: at the same concentrations, with and without photoirradiation (Figure 5c)
How it was run: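 AB5075-derived LOS− strain grown to OD600~0.7, washed, diluted in PBS (pH 7.4) to ~1×10^8 cfu/mL, incubated 15 min with eosin-conjugated peptide (2 µM) or controls. Half the suspension irradiated 15 min with blue light (120 W lamp, fluorescein filter, 20X objective); the other half kept dark. Plated on LB agar + 10 µg/mL polymyxin b, 24 h. Killing from colony counts vs untreated PBS control; mean of two trials.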

O=C1OC2(c3ccccc31)c1cc(Br)c(O)c(Br)c1Oc1c2cc(Br)c(O)c1Br [eosin]
S. aureus cell death, controls [1]: did not elicit cell death | LOS- A. baumannii cell death, controls [2]: did not elicit A. baumannii cell death
